Measured values: the M2OR odorant receptor database

Tests used:
Conditions in all cases: stereoisomer not certain
O14A2 I133V = tested on: T1, O14A2 I133V
T1 sequence (whole entry): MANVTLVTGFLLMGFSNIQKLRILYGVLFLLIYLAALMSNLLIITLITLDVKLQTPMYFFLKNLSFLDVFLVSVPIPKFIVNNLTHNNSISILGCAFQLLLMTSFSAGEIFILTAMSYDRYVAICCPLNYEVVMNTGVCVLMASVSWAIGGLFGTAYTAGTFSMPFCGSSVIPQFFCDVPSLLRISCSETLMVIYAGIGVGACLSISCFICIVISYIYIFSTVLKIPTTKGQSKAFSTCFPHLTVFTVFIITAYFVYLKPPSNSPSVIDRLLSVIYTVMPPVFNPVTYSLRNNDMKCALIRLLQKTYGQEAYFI
How it was run: (§1)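 Assay methods differ from source to source, frequently being transient luciferase assays in mammalian cell lines. For each receptor–molecule pair, the label responsive (active) applies when the original authors judged the measured signal statistically different from baseline, and non-responsive (inactive) applies otherwise.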

O14CZ = tested on: T2, O14CZ
T2 sequence (whole entry): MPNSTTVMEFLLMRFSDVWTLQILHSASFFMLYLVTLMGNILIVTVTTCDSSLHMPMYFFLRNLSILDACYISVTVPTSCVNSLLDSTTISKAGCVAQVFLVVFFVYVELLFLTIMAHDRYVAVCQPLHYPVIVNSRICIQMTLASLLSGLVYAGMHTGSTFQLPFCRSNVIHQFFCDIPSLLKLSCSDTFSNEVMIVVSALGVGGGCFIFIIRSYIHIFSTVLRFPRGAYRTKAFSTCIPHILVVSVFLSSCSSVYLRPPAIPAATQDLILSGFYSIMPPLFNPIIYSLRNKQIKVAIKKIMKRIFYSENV
How it was run: as §1

O14I1 V36A D50N Y216C = tested on: T3, O14I1 V36A D50N Y216C
T3 sequence (whole entry): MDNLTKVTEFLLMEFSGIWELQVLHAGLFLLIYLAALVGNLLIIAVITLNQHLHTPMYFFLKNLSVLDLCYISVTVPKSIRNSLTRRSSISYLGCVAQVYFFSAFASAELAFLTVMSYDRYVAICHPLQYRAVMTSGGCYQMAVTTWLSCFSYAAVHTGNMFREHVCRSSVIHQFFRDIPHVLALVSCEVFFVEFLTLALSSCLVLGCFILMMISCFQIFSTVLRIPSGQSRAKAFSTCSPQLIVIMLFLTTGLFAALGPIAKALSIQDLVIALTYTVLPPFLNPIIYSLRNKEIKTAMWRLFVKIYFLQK
How it was run: as §1

O14J1 N3Y = tested on: T4, O14J1 N3Y
T4 sequence (whole entry): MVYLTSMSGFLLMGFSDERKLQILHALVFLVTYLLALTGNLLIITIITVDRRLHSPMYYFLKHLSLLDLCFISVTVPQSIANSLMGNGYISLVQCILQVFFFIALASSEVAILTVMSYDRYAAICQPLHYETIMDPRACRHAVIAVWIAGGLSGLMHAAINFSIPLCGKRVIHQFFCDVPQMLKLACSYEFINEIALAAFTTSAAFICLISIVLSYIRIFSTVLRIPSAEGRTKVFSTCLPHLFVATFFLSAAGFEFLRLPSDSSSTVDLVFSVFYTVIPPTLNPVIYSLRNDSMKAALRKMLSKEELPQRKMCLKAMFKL
How it was run: as §1

O14K1 D119Y = tested on: T5, O14K1 D119Y
T5 sequence (whole entry): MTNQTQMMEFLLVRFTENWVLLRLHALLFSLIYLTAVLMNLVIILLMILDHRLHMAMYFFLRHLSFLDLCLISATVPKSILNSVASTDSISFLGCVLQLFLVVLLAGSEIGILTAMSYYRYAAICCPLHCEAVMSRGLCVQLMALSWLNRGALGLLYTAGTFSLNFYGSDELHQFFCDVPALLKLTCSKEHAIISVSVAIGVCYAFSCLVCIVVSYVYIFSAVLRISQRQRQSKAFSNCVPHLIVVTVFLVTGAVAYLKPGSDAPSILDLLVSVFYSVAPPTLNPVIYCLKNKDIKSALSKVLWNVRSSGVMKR
How it was run: as §1

O2A25 = tested on: T6, O2A25
T6 sequence (whole entry): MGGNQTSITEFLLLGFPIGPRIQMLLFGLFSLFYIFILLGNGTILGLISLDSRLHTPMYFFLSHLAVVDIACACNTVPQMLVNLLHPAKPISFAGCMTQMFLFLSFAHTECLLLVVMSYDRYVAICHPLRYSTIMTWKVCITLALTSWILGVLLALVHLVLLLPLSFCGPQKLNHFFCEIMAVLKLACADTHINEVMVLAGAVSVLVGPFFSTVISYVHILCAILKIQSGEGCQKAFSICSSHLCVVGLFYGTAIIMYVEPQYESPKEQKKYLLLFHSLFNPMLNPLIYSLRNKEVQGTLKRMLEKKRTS
How it was run: as §1

O2AE1 = tested on: T7, O2AE1
T7 sequence (whole entry): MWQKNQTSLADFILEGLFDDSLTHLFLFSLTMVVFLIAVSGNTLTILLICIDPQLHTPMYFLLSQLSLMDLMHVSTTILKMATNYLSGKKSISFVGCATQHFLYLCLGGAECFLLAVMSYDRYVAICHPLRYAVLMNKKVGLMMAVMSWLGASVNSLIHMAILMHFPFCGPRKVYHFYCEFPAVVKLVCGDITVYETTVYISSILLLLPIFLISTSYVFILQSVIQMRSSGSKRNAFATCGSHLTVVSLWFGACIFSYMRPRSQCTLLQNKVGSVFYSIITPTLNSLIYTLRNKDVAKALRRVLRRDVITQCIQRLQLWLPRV
How it was run: as §1

O2AJ1 = tested on: T8, O2AJ1
T8 sequence (whole entry): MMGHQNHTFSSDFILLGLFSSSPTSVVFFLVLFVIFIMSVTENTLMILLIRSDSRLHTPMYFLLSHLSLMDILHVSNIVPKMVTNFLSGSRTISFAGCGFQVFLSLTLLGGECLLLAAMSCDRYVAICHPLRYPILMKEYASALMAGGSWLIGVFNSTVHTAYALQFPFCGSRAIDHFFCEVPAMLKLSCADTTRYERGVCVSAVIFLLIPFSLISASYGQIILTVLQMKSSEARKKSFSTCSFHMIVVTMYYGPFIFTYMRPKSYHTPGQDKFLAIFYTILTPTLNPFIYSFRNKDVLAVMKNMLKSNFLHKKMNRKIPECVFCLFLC
How it was run: as §1

O2AK2 S99N = tested on: T9, O2AK2 S99N
T9 sequence (whole entry): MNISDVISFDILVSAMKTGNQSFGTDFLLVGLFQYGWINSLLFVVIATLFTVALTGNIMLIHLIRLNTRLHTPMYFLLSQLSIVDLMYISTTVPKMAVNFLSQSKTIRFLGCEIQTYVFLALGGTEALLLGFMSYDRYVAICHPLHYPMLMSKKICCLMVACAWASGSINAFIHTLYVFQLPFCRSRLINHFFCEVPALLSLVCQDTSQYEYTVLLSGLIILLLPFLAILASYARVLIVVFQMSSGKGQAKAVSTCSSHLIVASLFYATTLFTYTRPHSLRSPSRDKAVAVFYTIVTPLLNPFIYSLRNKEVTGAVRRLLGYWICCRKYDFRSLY
How it was run: as §1

O1440 = tested on: T10, O1440
T10 sequence (whole entry): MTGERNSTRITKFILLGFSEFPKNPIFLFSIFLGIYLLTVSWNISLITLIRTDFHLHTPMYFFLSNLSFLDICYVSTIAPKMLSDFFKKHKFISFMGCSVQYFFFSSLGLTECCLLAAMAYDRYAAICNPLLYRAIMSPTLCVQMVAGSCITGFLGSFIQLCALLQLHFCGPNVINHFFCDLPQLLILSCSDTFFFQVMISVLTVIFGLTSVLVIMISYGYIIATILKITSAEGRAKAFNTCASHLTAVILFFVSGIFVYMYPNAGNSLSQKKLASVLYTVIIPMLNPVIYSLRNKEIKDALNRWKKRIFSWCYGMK
How it was run: as §1

Measured: odorant receptor agonist call

CC1=C(O)C(=O)OC1C (configuration not stated)
not listed: O1440
inactive: all other assays above

CC1CC=CCCCCCCCCC(=O)C1 (configuration not stated)
active: O1440

CCCCCCCCCCCCCC(C)=O
active: O1440

CC(=O)c1c(C)c([N+](=O)[O-])c(C(C)(C)C)c([N+](=O)[O-])c1C
active: O1440

O=C1CCCCCCCCC1
inactive: O1440

OC1CCCCCCCCCCCCCC1
active: O1440

O=C1CCCC=CCCCCCCCCCC1
active: O1440

O=C1CCCCCCC=CCCCCCCC1
active: O1440

c1ccc2ncccc2c1
active: O2A25

CC1C(C)(C)C2=C(C(=O)CCC2)C1(C)C (configuration not stated)
active: O1440

Cc1cnc(C)c(C)n1
not listed: O1440
inactive: all other assays above

CCCC(S)CCOC(C)=O (configuration not stated)
not listed: O1440
inactive: all other assays above

CCC1OC(C)=C(O)C1=O (configuration not stated)
not listed: O1440
inactive: all other assays above

O=C1CCCCCCCCCC1
inactive: O1440

CC1CCCCCCCCCCCC(=O)C1 (configuration not stated)
active: O1440

CCC1OC(=O)C(O)=C1C (configuration not stated)
not listed: O1440
inactive: all other assays above

CCC(=O)OCC(C)(C)OC(C)C1CCCC(C)(C)C1 (configuration not stated)
inactive: O1440

C1CCCCCCCCCCCCCC1
inactive: O1440

CC1=C(O)C(=O)C(C)O1 (configuration not stated)
not listed: O1440
inactive: all other assays above
